Assay results: ChEMBL document CHEMBL3593164, “Rational Design and Synthesis of Thioridazine Analogues as Enhancers of the Antituberculosis Therapy” (J Med Chem, 2015)

What was measured:
[1] = tested on: Mycobacterium tuberculosis; experiment: Inhibition of multidrug resistance efflux pump in Mycobacterium tuberculosis H37Rv assessed as rifampin MIC at 32 ug/ml after 7 days by two-dimensional broth microdilution checkerboard assay; settings: 168 h
[2] = tested on: Mycobacterium tuberculosis; experiment: Inhibition of multidrug resistance efflux pump in Mycobacterium tuberculosis H37Rv assessed as isoniazid MIC at 4 ug/ml after 7 days by two-dimensional broth microdilution checkerboard assay; settings: 168 h
[3] = tested on: Mycobacterium tuberculosis; experiment: Inhibition of multidrug resistance efflux pump in Mycobacterium tuberculosis H37Rv assessed as isoniazid MIC at 8 ug/ml after 7 days by two-dimensional broth microdilution checkerboard assay; settings: 168 h
[4] = tested on: Mycobacterium tuberculosis; experiment: Inhibition of multidrug resistance efflux pump in Mycobacterium tuberculosis H37Rv assessed as rifampin MIC at 16 ug/ml after 7 days by two-dimensional broth microdilution checkerboard assay; settings: 168 h
[5] = tested on: Mycobacterium tuberculosis; experiment: Inhibition of multidrug resistance efflux pump in Mycobacterium tuberculosis H37Rv assessed as ofloxacin MIC at 16 ug/ml after 7 days by two-dimensional broth microdilution checkerboard assay; settings: 168 h
[6] = tested on: Mycobacterium tuberculosis; experiment: Inhibition of multidrug resistance efflux pump in Mycobacterium tuberculosis H37Rv assessed as ofloxacin MIC at 32 ug/ml after 7 days by two-dimensional broth microdilution checkerboard assay; settings: 168 h
[7] = tested on: Mycobacterium tuberculosis; experiment: Inhibition of multidrug resistance efflux pump in Mycobacterium tuberculosis H37Rv assessed as ofloxacin MIC at 8 ug/ml after 7 days by two-dimensional broth microdilution checkerboard assay; settings: 168 h
[8] = tested on: Mycobacterium tuberculosis; experiment: Inhibition of multidrug resistance efflux pump in Mycobacterium tuberculosis H37Rv assessed as ethidium bromide MIC at 64 ug/ml after 7 days by two-dimensional broth microdilution checkerboard assay; settings: 168 h
[9] = tested on: Mycobacterium tuberculosis; experiment: Inhibition of multidrug resistance efflux pump in Mycobacterium tuberculosis H37Rv assessed as ethidium bromide MIC at 32 ug/ml after 7 days by two-dimensional broth microdilution checkerboard assay; settings: 168 h
[10] = tested on: Mycobacterium tuberculosis; experiment: Inhibition of multidrug resistance efflux pump in Mycobacterium tuberculosis H37Rv assessed as amikacin MIC at 8 ug/ml after 7 days by two-dimensional broth microdilution checkerboard assay; settings: 168 h
[11] = tested on: Mycobacterium tuberculosis; experiment: Inhibition of multidrug resistance efflux pump in Mycobacterium tuberculosis H37Rv assessed as isoniazid MIC at 16 ug/ml after 7 days by two-dimensional broth microdilution checkerboard assay; settings: 168 h
[12] = tested on: Mycobacterium tuberculosis; experiment: Inhibition of multidrug resistance efflux pump in Mycobacterium tuberculosis H37Rv assessed as rifampin MIC at 8 ug/ml after 7 days by two-dimensional broth microdilution checkerboard assay; settings: 168 h
[13] = tested on: Mycobacterium tuberculosis; experiment: Inhibition of multidrug resistance efflux pump in Mycobacterium tuberculosis H37Rv assessed as rifampin MIC at 64 ug/ml after 7 days by two-dimensional broth microdilution checkerboard assay; settings: 168 h
[14] = tested on: Mycobacterium tuberculosis; experiment: Inhibition of multidrug resistance efflux pump in Mycobacterium tuberculosis H37Rv assessed as reduction in rifampin MIC at 64 ug/ml after 7 days by two-dimensional broth microdilution checkerboard assay
[15] = tested on: Mycobacterium tuberculosis; experiment: Inhibition of multidrug resistance efflux pump in Mycobacterium tuberculosis H37Rv assessed as ofloxacin MIC at 64 ug/ml after 7 days by two-dimensional broth microdilution checkerboard assay; settings: 168 h
[16] = tested on: Mycobacterium tuberculosis; experiment: Inhibition of multidrug resistance efflux pump in Mycobacterium tuberculosis H37Rv assessed as amikacin MIC at 32 ug/ml after 7 days by two-dimensional broth microdilution checkerboard assay; settings: 168 h
[17] = tested on: Mycobacterium tuberculosis; experiment: Inhibition of multidrug resistance efflux pump in Mycobacterium tuberculosis H37Rv using ethidium bromide as substrate assessed as relative final fluorescence at 1/2 MIC by real-time fluorometry
[18] = tested on: Mycobacterium tuberculosis; experiment: Inhibition of multidrug resistance efflux pump in Mycobacterium tuberculosis H37Rv assessed as amikacin MIC at 4 ug/ml after 7 days by two-dimensional broth microdilution checkerboard assay; settings: 168 h
[19] = tested on: Mycobacterium tuberculosis; experiment: Inhibition of multidrug resistance efflux pump in Mycobacterium tuberculosis H37Rv assessed as ofloxacin MIC at 4 ug/ml after 7 days by two-dimensional broth microdilution checkerboard assay; settings: 168 h
[20] = tested on: Mycobacterium tuberculosis; experiment: Inhibition of multidrug resistance efflux pump in Mycobacterium tuberculosis H37Rv assessed as ethidium bromide MIC at 8 ug/ml after 7 days by two-dimensional broth microdilution checkerboard assay; settings: 168 h
[21] = tested on: Mycobacterium tuberculosis; experiment: Inhibition of multidrug resistance efflux pump in Mycobacterium tuberculosis H37Rv assessed as amikacin MIC at 16 ug/ml after 7 days by two-dimensional broth microdilution checkerboard assay; settings: 168 h
[22] = tested on: Mycobacterium tuberculosis; experiment: Inhibition of multidrug resistance efflux pump in Mycobacterium tuberculosis H37Rv assessed as amikacin MIC at 64 ug/ml after 7 days by two-dimensional broth microdilution checkerboard assay; settings: 168 h
[23] = tested on: Mycobacterium tuberculosis; experiment: Inhibition of multidrug resistance efflux pump in Mycobacterium tuberculosis H37Rv assessed as ethidium bromide MIC at 4 ug/ml after 7 days by two-dimensional broth microdilution checkerboard assay; settings: 168 h
[24] = tested on: Mycobacterium tuberculosis; experiment: Inhibition of multidrug resistance efflux pump in Mycobacterium tuberculosis H37Rv assessed as ofloxacin MIC at 256 ug/ml after 7 days by two-dimensional broth microdilution checkerboard assay; settings: 168 h
Method in brief: (§1)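 M. tuberculosis H37Rv two-dimensional broth microdilution checkerboard. MICs of INH, RIF, AMK, OFX or EtBr were determined without and with graded sub-inhibitory compound concentrations, starting at ½ MIC. Where MIC was undeterminable, the highest concentration still permitting growth was taken as ½ MIC. FIC = MIC of antibacterial in combination / MIC alone. FIC ≤0.25 was scored as synergism and ≥2 as antagonism.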

[25] = tested on: Mycobacterium tuberculosis; experiment: Inhibition of multidrug resistance efflux pump in Mycobacterium tuberculosis H37Rv assessed as isoniazid MIC at 128 ug/ml after 7 days by two-dimensional broth microdilution checkerboard assay; settings: 168 h
[26] = tested on: Mycobacterium tuberculosis; experiment: Inhibition of multidrug resistance efflux pump in Mycobacterium tuberculosis H37Rv assessed as ethidium bromide MIC at 128 ug/ml after 7 days by two-dimensional broth microdilution checkerboard assay; settings: 168 h
[27] = tested on: Mycobacterium tuberculosis; experiment: Inhibition of multidrug resistance efflux pump in Mycobacterium tuberculosis H37Rv assessed as amikacin MIC at 128 ug/ml after 7 days by two-dimensional broth microdilution checkerboard assay; settings: 168 h
[28] = tested on: Mycobacterium tuberculosis; experiment: Inhibition of multidrug resistance efflux pump in Mycobacterium tuberculosis H37Rv assessed as amikacin MIC at 256 ug/ml after 7 days by two-dimensional broth microdilution checkerboard assay; settings: 168 h; method in brief: as §1
[29] = tested on: Mycobacterium tuberculosis; experiment: Inhibition of multidrug resistance efflux pump in Mycobacterium tuberculosis H37Rv assessed as reduction in rifampin MIC at 256 ug/ml after 7 days by two-dimensional broth microdilution checkerboard assay; method in brief: as §1
[30] = tested on: Mycobacterium tuberculosis; experiment: Inhibition of multidrug resistance efflux pump in Mycobacterium tuberculosis H37Rv assessed as ethidium bromide MIC at 256 ug/ml after 7 days by two-dimensional broth microdilution checkerboard assay; settings: 168 h
[31] = tested on: Mycobacterium tuberculosis; experiment: Inhibition of multidrug resistance efflux pump in Mycobacterium tuberculosis H37Rv assessed as rifampin MIC at 256 ug/ml after 7 days by two-dimensional broth microdilution checkerboard assay; settings: 168 h; method in brief: as §1
[32] = tested on: Mycobacterium tuberculosis; experiment: Inhibition of multidrug resistance efflux pump in Mycobacterium tuberculosis H37Rv assessed as ofloxacin MIC at 128 ug/ml after 7 days by two-dimensional broth microdilution checkerboard assay; settings: 168 h
[33] = tested on: Mycobacterium tuberculosis; experiment: Inhibition of multidrug resistance efflux pump in Mycobacterium tuberculosis H37Rv assessed as rifampin MIC at 128 ug/ml after 7 days by two-dimensional broth microdilution checkerboard assay; settings: 168 h
[34] = tested on: Mycobacterium tuberculosis; experiment: Inhibition of multidrug resistance efflux pump in Mycobacterium tuberculosis H37Rv assessed as isoniazid MIC at 256 ug/ml after 7 days by two-dimensional broth microdilution checkerboard assay; settings: 168 h; method in brief: as §1

Row | SMILES | MIC [1] | MIC [2] | MIC [3] | MIC [4] | MIC [5] | MIC [6] | MIC [7] | MIC [8] | MIC [9] | MIC [10] | MIC [11] | MIC [12] | MIC [13] | MIC [15] | MIC [16] | RFU [17] | MIC [18] | MIC [19] | MIC [20] | MIC [21] | other results
1 | CN1CCCCC1CCn1c2ccccc2c2ccccc21 (racemic) | 0.0625 µg/mL | 0.1 µg/mL | 0.1 µg/mL | 0.5 µg/mL | 1 µg/mL | 1 µg/mL | 1 µg/mL | < 0.195 µg/mL | 1.56 µg/mL | 1 µg/mL | 0.1 µg/mL | 0.5 µg/mL | < 0.0156 µg/mL | < 0.0156 µg/mL | 0.625 µg/mL | 0.33 | 1 µg/mL | 1 µg/mL | 12.5 µg/mL | 1 µg/mL | fold change (FC) [14]: >64; MIC [22]: < 0.0156 µg/mL; MIC [23]: 12.5 µg/mL
2 | COc1ccc(N(CCC2CCCCN2C)C(C)C)cc1OC (racemic) | 0.25 µg/mL | 0.1 µg/mL | 0.1 µg/mL | 0.25 µg/mL | 2 µg/mL | 2 µg/mL | 2 µg/mL | 12.5 µg/mL | 12.5 µg/mL | 2 µg/mL | 0.1 µg/mL | 0.25 µg/mL | 0.25 µg/mL | 2 µg/mL | 2 µg/mL | 0.84 | 2 µg/mL | 2 µg/mL | 12.5 µg/mL | 2 µg/mL | MIC [24]: 1 µg/mL; MIC [25]: 0.1 µg/mL; MIC [26]: 12.5 µg/mL; MIC [27]: 2 µg/mL; MIC [28]: 2 µg/mL; fold change (FC) [29]: 164; MIC [30]: 12.5 µg/mL; fold change (FC) [14]: 4; MIC [31]: < 0.0156 µg/mL; MIC [32]: 2 µg/mL; MIC [33]: 0.25 µg/mL; MIC [34]: 0.1 µg/mL; MIC [22]: 2 µg/mL; MIC [23]: 12.5 µg/mL
3 | CN1CCCCC1CCn1ccc2ccc(Br)cc21 (racemic) | 0.0312 µg/mL | 0.1 µg/mL | 0.1 µg/mL | 0.0625 µg/mL | 1 µg/mL | 1 µg/mL | 1 µg/mL | 1.56 µg/mL | 6.25 µg/mL | 1 µg/mL | 0.1 µg/mL | 0.25 µg/mL | < 0.0156 µg/mL | < 0.0156 µg/mL | 1 µg/mL | 1.22 | 1 µg/mL | 1 µg/mL | 12.5 µg/mL | 1 µg/mL | MIC [24]: < 0.0156 µg/mL; MIC [25]: < 0.0015 µg/mL; MIC [26]: < 0.195 µg/mL; MIC [27]: < 0.0156 µg/mL; MIC [28]: < 0.0156 µg/mL; fold change (FC) [29]: >164; MIC [30]: < 0.195 µg/mL; fold change (FC) [14]: >164; MIC [31]: < 0.0156 µg/mL; MIC [32]: < 0.0156 µg/mL; MIC [33]: < 0.0156 µg/mL; MIC [34]: < 0.00078 µg/mL; MIC [22]: > 0.0156 µg/mL; MIC [23]: 12.5 µg/mL
4 | CN1CCCCC1CCn1cnc2ccccc21 (racemic) | 0.5 µg/mL | 0.1 µg/mL | 0.1 µg/mL | 0.5 µg/mL | 1 µg/mL | 1 µg/mL | 1 µg/mL | 12.5 µg/mL | 12.5 µg/mL | 1 µg/mL | 0.1 µg/mL | 0.5 µg/mL | 0.5 µg/mL | 1 µg/mL | 1 µg/mL | 1 | 1 µg/mL | 1 µg/mL | 12.5 µg/mL | 1 µg/mL | MIC [24]: < 0.0156 µg/mL; MIC [25]: 0.1 µg/mL; MIC [26]: 12.5 µg/mL; MIC [27]: 1 µg/mL; MIC [28]: < 0.0156 µg/mL; fold change (FC) [29]: >64; MIC [30]: < 0.195 µg/mL; MIC [31]: < 0.0156 µg/mL; MIC [32]: 1 µg/mL; MIC [33]: 0.5 µg/mL; MIC [34]: < 0.00078 µg/mL; MIC [22]: 1 µg/mL; MIC [23]: 12.5 µg/mL
5 | CSc1ccc2c(c1)N(CCC1CCCCN1C)c1ccccc1S2 (stereo not given) [THIORIDAZINE] |  |  |  |  |  |  |  |  |  |  |  |  |  |  |  | 0.27 |  |  |  |  | 
